Converted amounts (≈) assume the structure as drawn.
Key:
[1] = Inhibition of Staphylococcus aureus TyrRS expressed in Escherichia coli assessed as tRNA aminoacylation pre-incubated for 10 mins using Escherichia coli MRE600 tRNA and L-[ring-3,5-3H]tyrosine by liquid scintillation counting
Procedure, shortened: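 S. aureus TyrRS overexpressed in E. coli and purified to about 98% (SDS–PAGE). Enzyme (0.2 nM) preincubated with inhibitor range 10 min at room temperature, then prewarmed mix added at 37 °C. Aliquots quenched in cold 7% TCA, filtered, scintillation counted. Kept linear, under 50% tRNA acylation.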

Escherichia coli = assay: Antimicrobial activity against multiple drug-resistant Escherichia coli ATCC 35218 after 8 to 10 hrs by MTT proliferation assay; format: functional
Procedure, shortened: (§1)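 Broth microdilution in LB medium in 96-well plates, inoculum about 10⁵ cfu/mL, serially diluted compounds, sterile medium as blank control. MTT (3 mg/mL in PBS) added, then 4–5 h at room temperature. Dye extracted with SDS lysis buffer (10% SDS, 5% isopropanol, pH about 3.5) for 8–10 h at room temperature. Absorbance read at 570 nm, control OD 1.0–2.0. MIC₅₀ reported.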

Bacillus subtilis = assay: Antimicrobial activity against tetracycline-resistant Bacillus subtilis ATCC 6633 after 8 to 10 hrs by MTT proliferation assay; format: functional; procedure, shortened: as §1
Staphylococcus aureus = assay: Antimicrobial activity against […] Staphylococcus aureus ATCC 25923 after 8 to 10 hrs by MTT proliferation assay; format: functional; procedure, shortened: as §1
DNA gyrase = DNA gyrase (Escherichia coli, UniProt P0AES4+P0AES6); assay: Inhibition of Escherichia coli DNA gyrase assessed as reduction in enzyme-mediated DNA supercoiling using relaxed pBR322 substrate incubated for 60 mins by electrophoresis method; format: protein-complex assay

| SMILES | IC50 [1] | MIC50 (Escherichia coli) | MIC50 (Bacillus subtilis) | MIC50 (Staphylococcus aureus) | IC50 (DNA gyrase) |
| --- | --- | --- | --- | --- | --- |
| O=C1OCC(OCCN2CCOCC2)=C1c1ccc(O)cc1 | 100 nM | – | – | – | – |
| CCn1cc(C(=O)O)c(=O)c2cc(F)c(N3CCN(CCOC4=C(c5ccccc5)C(=O)OC4)CC3)cc21 | – | > 25 µg/mL | 16.6 µg/mL (≈ 31.8 µM) | 18.9 µg/mL (≈ 36.2 µM) | – |
| CCn1cc(C(=O)O)c(=O)c2cc(F)c(N3CCN(CCOC4=C(c5ccccc5)C(=O)OC4)CC3)nc21 | – | 5.6 µg/mL (≈ 10.7 µM) | 12.6 µg/mL (≈ 24.1 µM) | 6.8 µg/mL (≈ 13 µM) | – |
| O=C1OCC(OCCN2CCN(c3cc4c(cc3F)c(=O)c(C(=O)O)cn4-c3ccc(F)cc3)CC2)=C1c1ccccc1 | – | 1.2 µg/mL (≈ 2.04 µM) | 0.6 µg/mL (≈ 1.02 µM) | 0.69 µg/mL (≈ 1.17 µM) | – |
| O=C1OCC(OCCN2CCN(c3cc4c(cc3F)c(=O)c(C(=O)O)cn4C3CC3)CC2)=C1c1ccccc1 | 7120 nM | 1 µg/mL (≈ 1.87 µM) | 0.23 µg/mL (≈ 0.431 µM) | 0.64 µg/mL (≈ 1.2 µM) | 5770 nM |
| CCn1cc(C(=O)O)c(=O)c2cc(F)c(N3CCN(CCOC4=C(c5ccccc5F)C(=O)OC4)CC3)cc21 | – | 2.7 µg/mL (≈ 5 µM) | 2.4 µg/mL (≈ 4.45 µM) | 3.3 µg/mL (≈ 6.12 µM) | – |
| CCn1cc(C(=O)O)c(=O)c2cc(F)c(N3CCN(CCOC4=C(c5ccccc5F)C(=O)OC4)CC3)nc21 | – | 2.6 µg/mL (≈ 4.81 µM) | 1.6 µg/mL (≈ 2.96 µM) | 2.6 µg/mL (≈ 4.81 µM) | – |
| O=C1OCC(OCCN2CCN(c3cc4c(cc3F)c(=O)c(C(=O)O)cn4-c3ccc(F)cc3)CC2)=C1c1ccccc1F | 2810 nM | 0.67 µg/mL (≈ 1.11 µM) | 0.2 µg/mL (≈ 0.33 µM) | 0.21 µg/mL (≈ 0.347 µM) | 3690 nM |
| O=C1OCC(OCCN2CCN(c3cc4c(cc3F)c(=O)c(C(=O)O)cn4C3CC3)CC2)=C1c1ccccc1F | 120 nM | 0.11 µg/mL (≈ 0.199 µM) | 0.09 µg/mL (≈ 0.163 µM) | 0.19 µg/mL (≈ 0.344 µM) | 1150 nM |
| O=C1OCC(OCCN2CCN(c3cc4c(cc3F)c(=O)c(C(=O)O)cn4C3CC3)CC2)=C1c1ccc(F)cc1 | 1290 nM | 0.37 µg/mL (≈ 0.671 µM) | 0.16 µg/mL (≈ 0.29 µM) | 0.24 µg/mL (≈ 0.435 µM) | 2840 nM |
| O=C1OCC(OCCN2CCN(c3cc4c(cc3F)c(=O)c(C(=O)O)cn4-c3ccc(F)cc3)CC2)=C1c1ccc(F)cc1 | – | 1.1 µg/mL (≈ 1.82 µM) | 0.2 µg/mL (≈ 0.33 µM) | 0.34 µg/mL (≈ 0.561 µM) | – |
| CCn1cc(C(=O)O)c(=O)c2cc(F)c(N3CCN(CCOC4=C(c5ccccc5Cl)C(=O)OC4)CC3)cc21 | – | 2.5 µg/mL (≈ 4.5 µM) | 0.9 µg/mL (≈ 1.62 µM) | 0.43 µg/mL (≈ 0.773 µM) | – |
| O=C1OCC(OCCN2CCN(c3cc4c(cc3F)c(=O)c(C(=O)O)cn4-c3ccc(F)cc3)CC2)=C1c1ccccc1Cl | 6370 nM | 0.72 µg/mL (≈ 1.16 µM) | 0.37 µg/mL (≈ 0.595 µM) | 0.25 µg/mL (≈ 0.402 µM) | 4050 nM |
| CCn1cc(C(=O)O)c(=O)c2cc(F)c(N3CCN(CCOC4=C(c5cccc(Cl)c5)C(=O)OC4)CC3)nc21 | – | 2.9 µg/mL (≈ 5.21 µM) | 15.3 µg/mL (≈ 27.5 µM) | 8.7 µg/mL (≈ 15.6 µM) | – |
| O=C1OCC(OCCN2CCN(c3cc4c(cc3F)c(=O)c(C(=O)O)cn4-c3ccc(F)cc3)CC2)=C1c1cccc(Cl)c1 | – | 0.89 µg/mL (≈ 1.43 µM) | 0.75 µg/mL (≈ 1.21 µM) | 0.44 µg/mL (≈ 0.707 µM) | – |
| CCn1cc(C(=O)O)c(=O)c2cc(F)c(N3CCN(CCOC4=C(c5ccc(Cl)cc5)C(=O)OC4)CC3)cc21 | – | 19.5 µg/mL (≈ 35.1 µM) | 18.5 µg/mL (≈ 33.3 µM) | 15.9 µg/mL (≈ 28.6 µM) | – |
| CCn1cc(C(=O)O)c(=O)c2cc(F)c(N3CCN(CCOC4=C(c5ccc(Cl)cc5)C(=O)OC4)CC3)nc21 | – | 9.6 µg/mL (≈ 17.2 µM) | 13.2 µg/mL (≈ 23.7 µM) | 24.9 µg/mL (≈ 44.7 µM) | – |
| O=C1OCC(OCCN2CCN(c3cc4c(cc3F)c(=O)c(C(=O)O)cn4-c3ccc(F)cc3)CC2)=C1c1ccc(Cl)cc1 | – | 1.7 µg/mL (≈ 2.73 µM) | 0.51 µg/mL (≈ 0.82 µM) | 7.8 µg/mL (≈ 12.5 µM) | – |
| O=C1OCC(OCCN2CCN(c3cc4c(cc3F)c(=O)c(C(=O)O)cn4C3CC3)CC2)=C1c1ccc(Cl)cc1 | – | 1.3 µg/mL (≈ 2.29 µM) | 0.16 µg/mL (≈ 0.282 µM) | 0.49 µg/mL (≈ 0.863 µM) | – |
| O=C1OCC(OCCN2CCN(c3cc4c(cc3F)c(=O)c(C(=O)O)cn4-c3ccc(F)cc3)CC2)=C1c1cccc(Br)c1 | – | 4.4 µg/mL (≈ 6.6 µM) | 0.43 µg/mL (≈ 0.645 µM) | 0.39 µg/mL (≈ 0.585 µM) | – |
| CCn1cc(C(=O)O)c(=O)c2cc(F)c(N3CCN(CCOC4=C(c5cccc(Br)c5)C(=O)OC4)CC3)nc21 | – | 12.2 µg/mL (≈ 20.3 µM) | 4.7 µg/mL (≈ 7.81 µM) | 13.1 µg/mL (≈ 21.8 µM) | – |
| CCn1cc(C(=O)O)c(=O)c2cc(F)c(N3CCN(CCOC4=C(c5ccc(Br)cc5)C(=O)OC4)CC3)cc21 | – | 13.5 µg/mL (≈ 22.5 µM) | > 25 µg/mL | 21.6 µg/mL (≈ 36 µM) | – |
| O=C1OCC(OCCN2CCN(c3cc4c(cc3F)c(=O)c(C(=O)O)cn4-c3ccc(F)cc3)CC2)=C1c1ccc(Br)cc1 | – | 4.2 µg/mL (≈ 6.3 µM) | 2.9 µg/mL (≈ 4.35 µM) | 11.1 µg/mL (≈ 16.7 µM) | – |
| O=C1OCC(OCCN2CCN(c3cc4c(cc3F)c(=O)c(C(=O)O)cn4C3CC3)CC2)=C1c1ccc(Br)cc1 | – | 3.8 µg/mL (≈ 6.2 µM) | 2.6 µg/mL (≈ 4.25 µM) | 8.5 µg/mL (≈ 13.9 µM) | – |
| Cc1ccc(C2=C(OCCN3CCN(c4cc5c(cc4F)c(=O)c(C(=O)O)cn5-c4ccc(F)cc4)CC3)COC2=O)cc1 | – | 2 µg/mL (≈ 3.32 µM) | 0.82 µg/mL (≈ 1.36 µM) | 0.45 µg/mL (≈ 0.748 µM) | – |
| Cc1ccc(C2=C(OCCN3CCN(c4cc5c(cc4F)c(=O)c(C(=O)O)cn5C4CC4)CC3)COC2=O)cc1 | – | 1.9 µg/mL (≈ 3.47 µM) | 0.39 µg/mL (≈ 0.712 µM) | 0.53 µg/mL (≈ 0.968 µM) | – |
| COc1ccc(C2=C(OCCN3CCN(c4cc5c(cc4F)c(=O)c(C(=O)O)cn5C4CC4)CC3)COC2=O)cc1 | – | 23.5 µg/mL (≈ 41.7 µM) | 2.6 µg/mL (≈ 4.61 µM) | 6.5 µg/mL (≈ 11.5 µM) | – |
| O=C1OCC(OCCN2CCN(c3cc4c(cc3F)c(=O)c(C(=O)O)cn4-c3ccc(F)cc3)CC2)=C1c1ccccc1OCc1ccccc1 | – | 2.8 µg/mL (≈ 4.04 µM) | 0.58 µg/mL (≈ 0.836 µM) | 2.1 µg/mL (≈ 3.03 µM) | – |
| O=C(O)c1cn(C2CC2)c2cc(N3CCNCC3)c(F)cc2c1=O [CIPROFLOXACIN] | – | 5.65 µg/mL (≈ 17.1 µM) | 2.7 µg/mL (≈ 8.15 µM) | 6.82 µg/mL (≈ 20.6 µM) | – |
